Test results published in article PMC7887132 (Chemistry (Weinheim an der Bergstrasse, Germany), 2020).

Key:
[1] = molecular target: EGFR WT (Homo sapiens, UniProt P00533); experiment: Anti-protein kinase activity, EGFR WT; assay type: biochemical; details: for IC50: read-out: Anti-protein kinase activity (IC50) EGFR WT
[2] = molecular target: Abl T315I (Homo sapiens, UniProt P00519, T315I); experiment: Anti-protein kinase activity, Abl T315I; assay type: biochemical; details: read-out: Anti-protein kinase activity (IC50) Abl T315I
[3] = molecular target: EGFR T790M /L858R (Homo sapiens, UniProt P00533, L858R/T790M); experiment: Anti-protein kinase activity, EGFR T790M/L858R; assay type: biochemical; details: read-out: Anti-protein kinase activity (IC50) EGFR T790M /L858R
[4] = Solubility in water; assay type: physicochemical
[5] = molecular target: Abl WT (Homo sapiens, UniProt P00519); experiment: Anti-protein kinase activity, Abl WT; assay type: biochemical; details: read-out: Anti-protein kinase activity (IC50) Abl WT
[6] = molecular target: FLT1 (Homo sapiens, UniProt P17948); experiment: Anti-protein kinase activity, FLT1; assay type: biochemical; details: read-out: Anti-protein kinase activity (IC50) FLT1
[7] = molecular target: c-Met (Homo sapiens, UniProt P08581); experiment: Anti-protein kinase activity, c-Met; assay type: biochemical; details: for IC50: read-out: Anti-protein kinase activity (IC50) c-Met; for percentage of inactivated c-Met: 1 μM of compound used as inhibitor
Method in brief: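 ELISA kinase-kit format, run in duplicate. Met positive-control enzyme (10 μL of 0.1 unit/μL) goes into wells on ice, with kinase assay buffer containing the test compound. Kinase reaction buffer starts the reaction, 60 min at 30 °C. After washing, HRP-conjugated detection antibody PY-39 is added for 60 min at room temperature, then substrate reagent for 5–15 min, then stop solution. Absorbance is read at 450/540 nm within 30 min.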

[8] = molecular target: EGFR L858R (Homo sapiens, UniProt P00533, L858R); experiment: Anti-protein kinase activity, EGFR L858R; assay type: biochemical; details: read-out: Anti-protein kinase activity (IC50) EGFR L858R
[9] = test system: tyrosine kinases; details: previously synthesized and tested; no reference given; cited from earlier work

FLT1, sequence (P17948 27-1338): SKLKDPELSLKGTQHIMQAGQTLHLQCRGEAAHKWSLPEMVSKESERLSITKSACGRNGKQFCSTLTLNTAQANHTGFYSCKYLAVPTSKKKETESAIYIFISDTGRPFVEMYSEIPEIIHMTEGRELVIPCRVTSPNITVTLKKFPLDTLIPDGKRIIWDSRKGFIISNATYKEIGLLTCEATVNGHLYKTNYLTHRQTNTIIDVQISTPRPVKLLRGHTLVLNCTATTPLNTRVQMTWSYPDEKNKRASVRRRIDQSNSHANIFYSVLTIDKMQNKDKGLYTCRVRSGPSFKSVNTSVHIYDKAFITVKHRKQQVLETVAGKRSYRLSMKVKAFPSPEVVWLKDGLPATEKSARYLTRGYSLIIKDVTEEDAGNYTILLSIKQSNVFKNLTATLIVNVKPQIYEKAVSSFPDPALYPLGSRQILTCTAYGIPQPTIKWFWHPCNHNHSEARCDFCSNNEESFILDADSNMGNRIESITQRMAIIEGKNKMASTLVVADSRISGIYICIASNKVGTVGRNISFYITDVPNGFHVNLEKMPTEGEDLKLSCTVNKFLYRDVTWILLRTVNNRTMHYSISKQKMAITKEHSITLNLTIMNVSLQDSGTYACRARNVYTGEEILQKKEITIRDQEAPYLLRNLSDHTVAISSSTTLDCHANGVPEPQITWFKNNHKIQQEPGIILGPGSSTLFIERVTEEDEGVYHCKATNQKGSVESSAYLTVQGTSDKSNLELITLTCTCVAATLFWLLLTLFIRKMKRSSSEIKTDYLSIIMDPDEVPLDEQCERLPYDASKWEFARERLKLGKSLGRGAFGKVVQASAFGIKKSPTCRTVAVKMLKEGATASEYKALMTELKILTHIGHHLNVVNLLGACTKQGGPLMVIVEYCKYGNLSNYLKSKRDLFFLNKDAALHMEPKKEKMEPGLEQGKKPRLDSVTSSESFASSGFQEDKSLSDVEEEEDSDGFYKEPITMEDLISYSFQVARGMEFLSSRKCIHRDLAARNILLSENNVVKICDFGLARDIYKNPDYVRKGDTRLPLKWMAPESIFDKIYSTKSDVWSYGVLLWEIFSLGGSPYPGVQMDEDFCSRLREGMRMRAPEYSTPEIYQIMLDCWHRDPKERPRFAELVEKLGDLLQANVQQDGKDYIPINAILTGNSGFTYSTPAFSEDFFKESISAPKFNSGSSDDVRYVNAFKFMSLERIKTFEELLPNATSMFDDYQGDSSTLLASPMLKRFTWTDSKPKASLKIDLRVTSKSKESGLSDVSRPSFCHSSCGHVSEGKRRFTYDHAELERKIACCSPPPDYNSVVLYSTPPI
c-Met, sequence (P08581 25-1390): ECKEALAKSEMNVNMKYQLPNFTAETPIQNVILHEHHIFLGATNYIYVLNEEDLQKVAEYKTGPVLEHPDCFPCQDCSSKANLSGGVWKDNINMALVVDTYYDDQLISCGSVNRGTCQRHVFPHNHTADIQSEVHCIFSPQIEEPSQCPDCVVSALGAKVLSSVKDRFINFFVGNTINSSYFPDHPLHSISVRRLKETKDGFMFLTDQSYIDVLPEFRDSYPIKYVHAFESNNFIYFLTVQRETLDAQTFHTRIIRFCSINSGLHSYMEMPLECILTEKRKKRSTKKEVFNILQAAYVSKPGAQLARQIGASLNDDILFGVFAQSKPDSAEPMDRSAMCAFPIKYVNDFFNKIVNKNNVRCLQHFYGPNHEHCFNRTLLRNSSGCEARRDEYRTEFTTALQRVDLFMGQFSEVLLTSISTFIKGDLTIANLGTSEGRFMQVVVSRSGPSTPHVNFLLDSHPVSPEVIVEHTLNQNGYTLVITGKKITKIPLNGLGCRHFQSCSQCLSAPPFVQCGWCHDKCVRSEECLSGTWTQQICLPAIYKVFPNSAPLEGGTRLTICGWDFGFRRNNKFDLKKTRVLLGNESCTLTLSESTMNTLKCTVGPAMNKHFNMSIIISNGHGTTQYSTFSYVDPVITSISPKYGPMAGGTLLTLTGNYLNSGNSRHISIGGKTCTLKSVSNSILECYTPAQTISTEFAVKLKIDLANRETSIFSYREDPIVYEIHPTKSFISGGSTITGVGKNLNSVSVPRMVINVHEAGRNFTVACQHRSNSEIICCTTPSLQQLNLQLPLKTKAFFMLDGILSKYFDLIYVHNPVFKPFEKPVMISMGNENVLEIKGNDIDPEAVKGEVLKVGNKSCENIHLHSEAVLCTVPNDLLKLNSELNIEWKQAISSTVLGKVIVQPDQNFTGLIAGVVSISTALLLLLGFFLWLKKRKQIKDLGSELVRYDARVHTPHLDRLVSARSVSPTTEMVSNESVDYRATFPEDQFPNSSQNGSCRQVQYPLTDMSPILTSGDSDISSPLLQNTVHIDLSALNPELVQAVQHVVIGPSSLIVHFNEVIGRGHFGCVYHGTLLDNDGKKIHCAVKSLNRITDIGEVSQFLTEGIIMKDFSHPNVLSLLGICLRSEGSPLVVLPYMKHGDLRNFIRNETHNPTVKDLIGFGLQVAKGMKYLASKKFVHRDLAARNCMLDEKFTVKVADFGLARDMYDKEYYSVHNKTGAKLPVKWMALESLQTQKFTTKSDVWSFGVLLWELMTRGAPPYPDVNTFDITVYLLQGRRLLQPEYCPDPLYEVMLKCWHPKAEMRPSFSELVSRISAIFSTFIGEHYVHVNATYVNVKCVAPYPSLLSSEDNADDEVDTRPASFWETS

Row | Compound | IC50 [1] | IC50 [2] | IC50 [3] | solubility in water [4] | IC50 [5] | IC50 [6] | IC50 [7] | IC50 [8] | inhibitory activity as tyrosine kinases inhibitor [9] | inhibition of EGFR WT (in words) [1] | percentage of inactivated EGFR WT ([1]; 1 μM of compound used as inhibitor) | percentage of inactivated c-Met [7] | anti-c-Met activity (in words) [7]
1 | 2,15-Diaza-2,15-diheptanoyl[3.3](2,2’)(4,4’-bithiazolophane) [compound 3] | > 1000 nM | > 1000 nM | > 1000 nM | only slightly soluble in water | > 1000 nM | > 1000 nM | > 1000 nM | > 1000 nM | – | – | – | – | –
2 | 2,6-di(thiazol-4-yl)pyridinophane [compound 5] | – | – | – | – | – | – | – | – | didn’t show any inhibitory activity | – | – | – | –
3 | 2,15-diaza-2,15-bis(tert-butoxycarbonyl)[3.3](2,2’)(4,4’-bithiazolophane) [compound 1] | > 1000 nM | > 1000 nM | > 1000 nM | only slightly soluble in water | > 1000 nM | > 1000 nM | 603 nM | > 1000 nM | – | partial inhibition | 44% | 59% | –
4 | CC(C)COC(=O)N1Cc2nc(cs2)-c2csc(n2)CN(C(=O)OCC(C)C)Cc2nc(cs2)-c2csc(n2)C1 [compound 4, 2,15-Bis(isobutoxycarbonyl)-2,15-diaza[3.3](2,2’)(4,4’-bithiazolophane)] | > 1000 nM | > 1000 nM | > 1000 nM | only slightly soluble in water | > 1000 nM | > 1000 nM | > 1000 nM | > 1000 nM | – | – | – | 5% | showed anti-c-Met activity
5 | 2,15-diaza[3.3](2,2’)(4,4’-bithiazolophanium) dichloride [compound 2] | > 1000 nM | > 1000 nM | > 1000 nM | almost freely soluble in water | > 1000 nM | > 1000 nM | > 1000 nM | > 1000 nM | – | – | – | 33% | showed anti-c-Met activity
